Source: publication PMC11034909 (Advanced therapeutics, 2023)

Columns and labels:
[1] = Body weight of CT26 tumor-bearing mice; assay type: in vivo, mouse; settings: doxorubicin 5 mg/kg i.v. days 6, 9, 12, alone or in the combination group
Outline: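 Eight-week-old male and female Balb/c mice received 1×10⁶ CT26 cells s.c. in the right flank. At 50–100 mm³, tumours were randomised into groups of 10 (half female). Doxorubicin 5 mg/kg i.v. was given on days 6, 9 and 12 post-implant, alone or combined with test peptide 5 mg/kg daily. Saline served as negative control. Body weight was recorded daily throughout treatment.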

[2] = doxorubicin; cited from earlier work
[3] = tested on: triple negative breast cancer; settings: cited from earlier work
[4] = tested on: tumor immunogenic cell death (ICD); settings: cited from earlier work

## COc1cccc2c1C(=O)c1c(O)c3c(c(O)c1C2=O)C[C@@](O)(C(=O)CO)C[C@@H]3O[C@H]1C[C@H](N)[C@H](O)[C@H](C)O1 [doxorubicin]
[1]
  Systemic toxicity (weight loss): slight systemic toxicity
[2]
  Maximum tolerated dose: 5 mg/kg
[3]
  Effect on CD47 expression: induced CD47 expression in triple negative breast cancer
[4]
  Induction of tumor immunogenic cell death: induce tumor immunogenic cell death (ICD)
